Screening data deposited in PubChem by several laboratories.
STAT3 blocker – STAT3 signaling inhibition | inhibition, % at 5.5 µM | U3A cells, IL-6 STAT3-luciferase reporter, luminescence; host cell line lacks STAT1 | hit rate 0.89% among 190,000;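 active means inhibition above the mean inhibition across all screened compounds plus 3 SD, cut at about 44% in these data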;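 further: 0% = DMSO only wells and 100% = 100 µM nifuroxazide control wells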
Cl transport mod – modulators of human KCC2 chloride dependent transport | B-score of Tl+ flux slope (higher = more flux/activation; lower = inhibition) at 10 µM | KCC2 cells, thallium flux FluoZin-2 fluorescence | Q9H2X9 | AID 1456 | hit rate 2.2% among 190,000;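 active means thallium flux slope and its plate-corrected score both differing from the plate sample mean at a set confidence after two filtering rounds, in either direction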;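 further: slope of fluorescence scaled to starting intensity during 10 to 20 s after thallium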
Target sequence (Q9H2X9 whole entry, looked up): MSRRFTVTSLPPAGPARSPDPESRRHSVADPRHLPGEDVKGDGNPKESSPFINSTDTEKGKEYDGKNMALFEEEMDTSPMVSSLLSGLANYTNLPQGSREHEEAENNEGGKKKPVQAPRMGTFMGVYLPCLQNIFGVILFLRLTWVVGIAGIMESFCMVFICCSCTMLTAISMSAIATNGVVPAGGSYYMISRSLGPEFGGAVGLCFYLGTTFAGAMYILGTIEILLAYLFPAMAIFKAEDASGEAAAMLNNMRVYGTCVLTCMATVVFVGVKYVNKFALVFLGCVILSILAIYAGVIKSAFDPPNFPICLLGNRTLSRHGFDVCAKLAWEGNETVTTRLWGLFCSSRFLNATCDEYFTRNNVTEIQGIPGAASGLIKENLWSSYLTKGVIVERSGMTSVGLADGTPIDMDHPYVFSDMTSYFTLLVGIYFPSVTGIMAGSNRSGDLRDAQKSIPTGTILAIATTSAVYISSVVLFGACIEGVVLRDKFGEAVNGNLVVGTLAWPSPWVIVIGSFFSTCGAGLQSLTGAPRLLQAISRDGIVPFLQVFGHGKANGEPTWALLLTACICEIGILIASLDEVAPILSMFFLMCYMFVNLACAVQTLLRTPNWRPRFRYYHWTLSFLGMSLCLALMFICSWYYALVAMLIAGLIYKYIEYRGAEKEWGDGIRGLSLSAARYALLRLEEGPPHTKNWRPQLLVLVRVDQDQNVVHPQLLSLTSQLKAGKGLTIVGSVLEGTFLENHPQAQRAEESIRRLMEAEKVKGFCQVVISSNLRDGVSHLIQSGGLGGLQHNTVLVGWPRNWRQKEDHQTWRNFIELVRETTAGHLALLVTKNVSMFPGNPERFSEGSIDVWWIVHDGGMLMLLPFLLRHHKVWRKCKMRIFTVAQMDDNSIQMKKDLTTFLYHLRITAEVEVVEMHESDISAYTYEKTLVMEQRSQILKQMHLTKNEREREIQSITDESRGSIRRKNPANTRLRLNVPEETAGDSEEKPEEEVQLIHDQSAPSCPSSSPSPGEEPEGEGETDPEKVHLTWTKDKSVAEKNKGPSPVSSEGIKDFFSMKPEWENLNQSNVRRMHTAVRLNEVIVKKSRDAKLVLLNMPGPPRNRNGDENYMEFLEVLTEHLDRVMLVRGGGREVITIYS
HSV replic up – increases HSV replication in cells. HSV replication augmentation in cells, fold increase. maximum fold increase. hit rate 0.005% among 220,000. AID 1956; in the data active means maximum fold increase above about 1.5; inconclusive means no clear call, values can overlap the other calls; tested in PC3 cells
STAT1 act – STAT1 signaling activation | NIH 3T3 STAT1-luciferase reporter, IFN-gamma, luminescence; 100% = IFN-gamma alone, no compound | activation (% of control), % at 5.5 µM | hit rate 2.6% among 200,000;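 active means activation above the screen-wide mean activation plus 3 SD, cut at about 130% in these data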;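 further: raw ratio to IFN-gamma control signal so 100% means no change and 0% no light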
STAT1 inh – STAT1 signaling inhibition; NIH 3T3 STAT1-luciferase reporter, IFN-gamma, luminescence; inhibition, % at 5.5 µM; hit rate 0.35% among 200,000;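 active means inhibition above a set limit, the mean inhibition across all tested compounds plus 3 SD, cut at about 34% in these data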;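 further: 0% = IFN-gamma with DMSO and 100% = IFN-gamma with 300 µM nifuroxazide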
STAT3 activator – activators of IL-6 induced STAT3 signaling | U3A cells, IL-6 STAT3-luciferase reporter, luminescence; 100% = signal with IL-6 EC80 alone | AID 871 | hit rate 0.91% among 190,000 | activation (% of control), % at 5.6 µM;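 active means activation above the screen-wide mean of compound activation plus 3 SD, cut at about 130% in these data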;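 further: 0% = background luminescence of wells with medium and substrate only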
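System – human U3A cells carrying STAT3-luciferase construct · Probe or stimulus – Interleukin-6, 33 ng/mL · Schedule – compound 1 h, then IL-6 6 h at 37 °C · Signal – luminescence from STAT3-driven luciferase reporter · Evaluation – percent of IL-6-only median luminescence · Benchmarks – IL-6-only high control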
KCC2 sec1 – KCC2 (human) modulation, secondary assay; HEK293-KCC2, thallium flux, FluoZin2 fluorescence; active compounds read high; shares compounds with Cl transport mod; hit rate 15% among 3,700; normalised thallium flux (F/F0 slope) at 10 µM; AID 1713;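 active means thallium flux slope above the same plate's solvent-only control mean plus 3 SD; inconclusive means the two replicate wells disagree; inactive means no significant difference from solvent-only control wells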
KCC2 bumet counter – bumetanide-insensitive thallium flux in KCC2 cells with ouabain, counter-screen; shares compounds with Cl transport mod; HEK293-KCC2 + bumetanide/ouabain, thallium flux FluoZin2; active compounds read high; normalized thallium flux at 10 µM; hit rate 49% among 3,700; AID 1714;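 active means thallium entry rate above the same plate's blocked-transporter control wells by more than 3 SD; inconclusive means the two repeat wells disagree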;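 further: raw slope of fluorescence over initial fluorescence between 10 and 20 s after thallium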
KCC2 sec2 – confirmation of human KCC2 transport modulators; hit rate 23% among 3,700; normalized thallium flux at 10 µM; HEK293-KCC2, thallium flux FluoZin2 fluorescence; actives lie on both sides; F/F0 rise rate, 10–20 s post-thallium; shares compounds with Cl transport mod;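 active means thallium flux slope more than 3 SD above or below the plate's solvent-only control mean, mostly below; inconclusive means the two repeat wells disagreed; inactive means no significant shift from solvent-only controls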;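 further: raw slope with 0.1% DMSO as baseline and bumetanide as block control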
HEK293 Tl flux – counter-screen for KCC2 modulators: effect in parental HEK293 cells; shares compounds with Cl transport mod; thallium flux FluoZin2, ouabain; baseline-ratio fluorescence slope, 10–20 s after thallium; thallium flux rate (normalised fluorescence) at 10 µM; hit rate 46% among 3,700; AID 1716;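 active means thallium flux rate significantly above the same plate's solvent-only control wells, beyond their mean plus 3 SD; inconclusive means the two replicate wells gave conflicting results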
KCC2 ouabain – modulates human KCC2 on retest with ouabain; shares compounds with Cl transport mod; HEK293-KCC2, thallium flux FluoZin2 fluorescence; bidirectional: low = inhibitor, high = activator; raw Tl+ flux slope (below DMSO = inhibition, above = activation) at 10 µM; hit rate 48% among 3,700;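 active means thallium flux slope beyond 3 SD from same-plate DMSO control mean in most replicates, usually higher, sometimes lower; inconclusive means repeat tests gave conflicting results; inactive means no significant difference from controls in most replicates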;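 further: slope of initial-normalized fluorescence between seconds 10 and 20 after thallium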
HEK293 Tl flux2 – parental HEK flux effect, counter-screen 2; shares compounds with Cl transport mod; HEK293 parental, thallium flux FluoZin-2 fluorescence slope; thallium flux slope at 10 µM; hit rate 33% among 3,700; AID 1718;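 active means thallium flux slope above the same plate's solvent-control mean plus 3 SD in both duplicate wells; inconclusive means duplicate wells that disagreed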;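 further: run without ouabain in cells lacking the KCC2 cotransporter; slope of fluorescence scaled to its starting value between 10 and 20 s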
* hit, by the source's call; i = inactive; u = inconclusive; x = no result given. This is a sample that favours compounds with a hit; in the whole collection about 5.5% have one here.

SMILES | STAT3 blocker | Cl transport mod | HSV replic up | STAT1 act | STAT1 inh | STAT3 activator | KCC2 sec1 | KCC2 bumet counter | KCC2 sec2 | HEK293 Tl flux | KCC2 ouabain | HEK293 Tl flux2
S=c1[nH]c(-c2ccccc2)cn1/N=C/c1cccnc1 | x | 1.72 | i | x | x | x | x | x | x | x | x | x
COc1ccc(C2=NN(C(=O)c3cccs3)C(O)(C(F)(F)F)C2)cc1 (centres undefined) | 7.1 | 4.86* | i | 100.2 | -2.0 | 98.2 | u | 0.00934* | 0.0326 | u | 0.0217 | 0.0113
Cn1cc(Br)c(C(=O)Nc2c(F)c(F)c(F)c(F)c2F)n1 | 0.0 | -3.61* | i | 102.5 | -2.8 | 100.2 | u | u | 0.0369 | 0.00771 | 0.023 | 0.0106
O=C(NN1C(=O)/C(=C/C=C/c2ccco2)SC1=S)c1ccccc1O | x | -3.26* | i | x | x | x | 0.0056 | u | 0.0234* | 0.00732 | u | 0.0109
O=C(CN1CCN(S(=O)(=O)c2ccccc2)CC1)Nc1ccc2c(c1)CCC2 | -2.6 | 6.24* | i | 104.2 | -5.0 | 103.3 | 0.00647 | 0.00477 | u | 0.00762 | 0.0175 | 0.0109
CCOC(=O)CN1C(=O)N[C@@H](CCc2ccccc2)[C@H](C(=O)OC)[C@H]1C | x | x | i | x | x | x | x | x | x | x | x | x
COC(=O)C1=C(O)C(C(=O)OC)C(c2ccc(C)cc2)C(C#N)(C#N)C1c1ccc(C)cc1 (centres undefined) | -4.3 | x | x | 101.0 | -1.1 | 107.7 | x | x | x | x | x | x
O=C(c1ccc(-c2ccccc2)cc1)C1CCCN(Cc2ccncc2)C1 (centres undefined) | 18.3 | -4.08* | i | 85.7 | 15.9 | 88.9 | 0.00691 | 0.00495 | 0.0253* | 0.00795 | u | 0.0113
C/C(=N\Nc1ccc(C(=O)O)cc1)c1ccc(S(=O)(=O)NCc2ccco2)cc1 | x | 4.53* | i | x | x | x | 0.00872 | 0.00684 | 0.032 | 0.00718 | 0.0209 | 0.0103*
CC(=O)c1c(C)[nH]c(-c2ccccc2)nc1=S | x | 13.9* | i | x | x | x | 0.0166* | 0.0224* | 0.0306 | 0.0129* | 0.0248 | u
Cc1cc(C(=O)CSc2nnc(-c3ccccc3F)o2)c(C)n1Cc1cccs1 | 6.4 | x | i | 90.2 | 10.8 | 97.1 | x | x | x | x | x | x
O=C(CCc1ccccc1)c1c(O)cc(O)cc1O | x | -1.43* | i | x | x | x | 0.00545 | 0.00511 | 0.025* | 0.00809 | u | 0.0109
O=C(NNC(=S)NC(=O)c1ccccc1[N+](=O)[O-])c1ccccc1Cl | -7.0 | 0.106 | i | 108.8 | -10.0 | 108.3 | x | x | x | x | x | x
O=C(N/N=C/c1c[nH]c2ccc(Br)cc12)c1ccn(Cc2ccc(Cl)cc2)n1 | 12.0 | 1.46 | x | 96.6 | 3.8 | 96.3 | x | x | x | x | x | x
C[C@@H](C[C@@H](O)[C@H](O)C(C)(C)O)[C@@H]1CC[C@]2(C)C3=CC[C@H]4C(C)(C)C(=O)CC[C@]4(C)[C@H]3CC[C@@]12C | -8.1 | 4.77* | i | 85.7 | 15.8 | 104.4 | 0.00524 | 0.0307* | 0.0314 | 0.00773 | u | 0.0112
CN1CCN(C(=O)C2CCN(c3ncc(C(F)(F)F)cc3Cl)CC2)CC1 | 8.3 | -0.674 | i | 89.8 | 8.4 | 97.0 | x | x | x | x | x | x
O=C(OCC#Cc1c(COC(=O)c2ccccc2)nnn1Cc1ccccc1)c1ccccc1 | x | 1.78* | i | x | x | x | 0.007 | 0.00403 | 0.0275 | 0.00728 | 0.0181 | 0.01
Cc1cccc(N/C(N)=N/c2nc(C)c(Cc3ccccc3)c(=O)[nH]2)c1 | 7.6 | 1.02 | i | 89.5 | 9.7 | 95.5 | x | x | x | x | x | x
O=C(CC1S/C(=N/N=C/c2ccco2)NC1=O)Nc1cccc(Cl)c1Cl (centres undefined) | -0.4 | 0.527 | i | 93.9 | 4.8 | 103.5 | x | x | x | x | x | x
O=C(O)Cn1c(O)c(C=Nc2ccccc2)sc1=S | 10.5 | -0.0205 | i | 101.7 | -1.8 | 95.8 | x | x | x | x | x | x
CC(=O)c1c(NC(=O)c2ccccc2)[nH]c(-c2ccccc2)nc1=S | 11.3 | 36.1* | i | 99.6 | -1.4 | 99.1 | u | 0.052* | 0.0621* | 0.052* | 0.0524* | 0.0544*
COc1ccc(NC(=O)c2ccc(-c3ccc(OC)cc3)s2)cc1 | 16.7 | -0.00628 | i | 101.9 | -2.1 | 89.4 | x | x | x | x | x | x
Cc1ccc(S(=O)(=O)N2CCCCC2)cc1NC(=S)NC(=O)c1ccco1 | x | 21.7* | i | x | x | x | 0.00765 | 0.0164* | 0.0283 | 0.0132* | u | u
Cc1ccc(C)c(S(=O)(=O)N2CCC(c3nc4c(nnn4Cc4ccc(F)cc4)c(=O)[nH]3)CC2)c1 | -12.8 | -4.24* | i | 99.6 | 0.4 | 114.4 | 0.00887 | 0.00547 | 0.0285 | 0.00687 | 0.0163* | 0.0103
O=C(N/N=C/c1ccc(-c2cccc([N+](=O)[O-])c2)o1)c1ccccc1O | 15.1 | 3.35* | i | 101.9 | -3.5 | 88.5 | 0.0106 | 0.0235* | 0.0377 | 0.0123* | 0.0317* | u
SMILES | STAT3 blocker | Cl transport mod | HSV replic up | STAT1 act | STAT1 inh | STAT3 activator | KCC2 sec1 | KCC2 bumet counter | KCC2 sec2 | HEK293 Tl flux | KCC2 ouabain | HEK293 Tl flux2
N#CCCCSc1ncccc1-c1nc2ccccc2[nH]1 | 24.9 | 0.436 | i | 102.2 | -2.4 | 80.3 | 0.00789 | 0.00606 | 0.0269 | 0.00663 | 0.0203 | 0.00858
O=C(Nc1nnc(-c2ccccc2)o1)Nc1ccc(F)cc1F | 17.4 | 3.69 | i | 101.7 | -3.4 | 88.6 | x | x | x | x | x | x
COc1ccc(C(=O)Nc2cccc(/C=C(\CCC(=O)O)c3nc4ccccc4s3)c2)cc1 | x | -3.8* | i | x | x | x | 0.005 | u | 0.0241* | 0.00682 | 0.0131* | u
CNC(=S)N(Cc1cc2cc(OC)c(OC)cc2[nH]c1=O)C1CCCC1 | -4.7 | -4.24* | i | 96.9 | 1.3 | 107.1 | 0.00937 | 0.00612 | 0.0314 | u | 0.0186 | 0.00978
O=c1[nH]nc(SCc2nc3ccccc3s2)n1C1CC1 | -30.3 | 1.13 | i | 120.3 | -23.1 | 126.6 | x | x | x | x | x | x
CCN(CC)S(=O)(=O)c1ccc(C(=O)Nc2cc3oc4ccccc4c3cc2OC)cc1 | -0.4 | -0.426 | i | 95.3 | 5.3 | 103.8 | x | x | x | x | x | x
O=c1[nH]cnc2scc(-c3ccccc3)c12 | 6.7 | 0.0491 | i | 95.9 | 4.6 | 96.8 | x | x | x | x | x | x
O=c1cnnc(Nc2ccc(F)cc2)[nH]1 | 11.5 | 0.369 | i | 102.6 | -4.7 | 99.0 | x | x | x | x | x | x
CCOC(=O)c1sc(NC(=O)CCN2CCN(CC)CC2)c(C(=O)OCC)c1C | 21.6 | -0.326 | i | 95.7 | 1.4 | 85.7 | x | x | x | x | x | x
CCN(CC)S(=O)(=O)c1cc(Cl)ccc1OC | 11.3 | -0.0987 | i | 97.8 | 2.6 | 98.0 | x | x | x | x | x | x
